The record followed here is publication PMC9305987 (Nature cell biology, 2022).

Where two headings read alike, the source gives them in different places. Some results are limits rather than exact numbers.

For data set [1], the system named is TET2-overexpressing HEK293T cells. As to the kind of experiment: Global histone methylation markers by western blot. It counts as cell-based. For orientation: A western blot detects proteins with antibodies after separation by electrophoresis.
For data set [2], the system named is HEK293T cells overexpressing TET3. Kind of data set: Global 5hmC by dot-blot and LC-MS/MS in TET3-overexpressing cells. It is filed as cell-based. In a few lines:
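For dot-blot, genomic DNA was spotted on nitrocellulose, UV-crosslinked for 20 min, blocked in 5% milk, probed with anti-5hmC overnight at 4°C and HRP secondary, then scanned. Global 5hmC was also measured by LC-MS/MS, mean with S.D. of 3 independent experiments.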

In the next data set the test system is Tet2^+/+ BMDMs. Kind of data set: 5hmC mapping by hMeDIP-seq in BMDMs. It is filed as cell-based, mouse. Particulars: 0.5 mM OI, 8 hours.
For data set [3], the system named is HEK293T cells overexpressing mTET2^CD. As to the kind of experiment: Global 5hmC by immunofluorescence in TET2-overexpressing cells. It is filed as cell-based. Conditions: for Effect on 5hmC: HEK293T overexpressing mTET2^CD. In a few lines:
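TET2-overexpressing HEK293T cells were treated with OI alone or with rising amounts of dimethyl-α-KG. 5hmC immunofluorescence: Triton X-100 permeabilization, 2 N HCl denaturation for 30 min, Tris pH 8.5 neutralization, BSA block, anti-5hmC overnight at 4°C, fluorescent secondary, DAPI counterstain. Two independent experiments.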

For data set [4], the system named is RAW264.7 mouse macrophages. As to the kind of experiment: Intracellular ITA accumulation by LC-MS/MS. Conditions: RAW264.7, dose-dependent. It counts as cell-based.
The test system of data set [5] is RAW264.7 cells. Kind of data set: qRT-PCR of LPS-induced genes. It is filed as cell-based, mouse. In a few lines:
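Alternatively, cells got LPS for 2 h, then OI for 2 h, or LPS plus dimethyl-α-KG (0.5, 1, 2 mM). mRNA was measured by qRT-PCR with β-actin as housekeeping control. Nfkbiz data are means with S.D. of 3 independent experiments.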
Background: Quantitative PCR measures a nucleic acid by following its amplification.

The subject of data set [6] is bone marrow-derived macrophages (BMDMs). As to the kind of experiment: Global 5hmC quantification by LC-MS/MS in BMDMs. It is filed as cell-based, mouse. Particulars: 0.5 mM OI or increased concentrations of ITA, 8 hours; for Reduction of global 5hmC: Tet2^+/+ BMDMs; for Effect on global 5hmC: Tet2^−/− BMDMs.
In the next data set the target is T1, mTET2^CD (Mus musculus, UniProt Q4JK59).
T1 sequence (Q4JK59 1042-1912 limits assumed): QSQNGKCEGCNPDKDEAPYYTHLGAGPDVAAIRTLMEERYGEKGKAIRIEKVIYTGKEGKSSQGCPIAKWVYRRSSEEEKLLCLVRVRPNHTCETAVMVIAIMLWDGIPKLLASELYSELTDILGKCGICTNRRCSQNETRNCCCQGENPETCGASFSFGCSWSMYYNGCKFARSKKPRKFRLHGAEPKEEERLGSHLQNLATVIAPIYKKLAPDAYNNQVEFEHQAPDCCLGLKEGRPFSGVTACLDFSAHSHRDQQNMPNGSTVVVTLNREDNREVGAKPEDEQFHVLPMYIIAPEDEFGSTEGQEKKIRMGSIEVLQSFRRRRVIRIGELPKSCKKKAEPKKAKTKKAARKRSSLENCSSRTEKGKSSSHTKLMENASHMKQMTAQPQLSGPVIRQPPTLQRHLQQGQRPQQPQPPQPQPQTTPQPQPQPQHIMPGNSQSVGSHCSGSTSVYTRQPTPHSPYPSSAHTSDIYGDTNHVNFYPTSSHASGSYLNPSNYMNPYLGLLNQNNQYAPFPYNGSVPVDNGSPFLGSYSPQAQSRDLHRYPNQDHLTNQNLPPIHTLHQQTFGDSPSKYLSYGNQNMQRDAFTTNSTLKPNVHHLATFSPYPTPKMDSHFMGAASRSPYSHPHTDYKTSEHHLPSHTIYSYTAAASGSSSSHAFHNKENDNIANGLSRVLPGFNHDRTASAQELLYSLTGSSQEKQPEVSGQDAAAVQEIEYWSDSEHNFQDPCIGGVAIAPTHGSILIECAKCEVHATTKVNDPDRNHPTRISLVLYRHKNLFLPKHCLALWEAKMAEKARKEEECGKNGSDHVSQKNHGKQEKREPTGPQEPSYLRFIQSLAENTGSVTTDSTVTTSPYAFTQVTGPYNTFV
It is filed as biochemical. Particulars: for Inhibition of mTET2^CD activity in presence of excess α-KG: fixed concentration of inhibitor, variable α-KG.

The test system of a further data set is Irg1-KO RAW264.7 cells. Kind of data set: SDH inhibition, succinate and 5hmC in LPS-stimulated Irg1-KO macrophages. Conditions: 3-NPA 1 mM, LPS-stimulated Irg1-KO RAW264.7. It counts as cell-based, mouse.
Data set [7] has as its system TET2^CD mutant, i.e. R1896M or S1898F. As to the kind of experiment: STD NMR binding to TET2^CD mutants. More on the design: species or system human.
The target of data set [8] is recombinant human TET2^CD (Homo sapiens, UniProt Q6N021). Kind of data set: Saturation transfer difference. It is filed as binding. Put shortly: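 Spectra were run at 25°C, 700 MHz, cryoprobe, carrier on water. A 3-s saturation used a 50-ms EBurp2 pulse (0.75 ppm bandwidth) centred at 0.8 ppm for difference or −40 ppm for reference spectra.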
The subject of a further data set is LPS-induced sepsis. Kind of data set: Mouse model of LPS-induced sepsis. It is filed as in vivo. Conditions: Tet2^−/− mice.
For a further data set, the system named is peritoneal leukocytes. Kind of data set: Genomic 5hmC and 5mC in peritoneal leukocytes after i.p. ITA, LC-MS/MS. It is filed as in vivo, mouse. Conditions: 50 mg/kg ITA i.p. prior to LPS 25 mg/kg.
Data set [9] concerns RAW264.7 cells. Kind of data set: Genomic 5hmC by IF staining in LPS-treated macrophages. It is filed as cell-based, mouse. Conditions: LPS 12 hours then 1 mM for 12 hours. In a few lines: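 RAW264.7 cells (DMEM, 10% FBS) were challenged with LPS for 12 h, then given dimethyl-α-KG (1 mM) for 12 h. Cells were permeabilized with 0.3% Triton X-100 for 15 min, DNA denatured with 2 N HCl for 30 min, and neutralized with 100 mM Tris-HCl pH 8.5. Staining used 3% BSA block, anti-5hmC at 4°C overnight, Alexa Fluor 594 secondary for 1 h, and DAPI, then fluorescence microscopy.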

A word on the IC50: it is the concentration that gives 50% inhibition.

Turning to `C=C(CC(=O)OCCCCCCCC)C(=O)O` [OI, octyl-ITA], the “Effect on global histone methylation” value in data set [1] was “no detectable effect”. Besides, the “Effect on global 5hmC” value is recorded as “decreased global 5hmC” in [2] and “little effect” in data set [6]. Further, the “5hmC by hMeDIP-seq” value with Tet2^+/+ BMDMs was “decreased 5hmC at both promoters and intragenic regions”. Also, the “Effect on 5hmC” value in [3] is “dose-dependently reduced 5hmC”. For the same molecule, the “Time to intracellular accumulation of ITA” value in data set [4] was less than 30 s. Moreover, the “Nfkbiz mRNA expression” value in the data set with RAW264.7 cells [5] (LPS-stimulated Tet2-KO cells) is “failed to affect”. Besides, the “LPS-induced mRNA expression of Nfkbiz, Il-6, Cxcl9/10/11” value in the data set with RAW264.7 cells [5] (Tet2-WT, LPS 2 hours then OI 2 hours) is “hindered”. Moreover, the “Reduction of global 5hmC” value in data set [6] is reported as no more than 95%.

For the molecule `O=C(O)/C=C/C(=O)O` [fumarate], the half-inhibitory concentration (IC50) at mTET2^CD (read-out: IC50 toward mTET2^CD catalytic activity, 0.1 mM α-KG, 37°C 30 min) is greater than 5000 µM.

As for `O=C(O)CC[N+](=O)[O-]` [3-NPA, 3-nitropropionic acid], in the data set on Irg1-KO RAW264.7 cells, the “Effect on global 5hmC” value is reported as “little effect” and the “Intracellular accumulation of succinate” value was no more than 1.5 mM.

For `C=C(CC(=O)O)C(=O)O` [ITA, itaconic acid], at mTET2^CD, the IC50 was found to be 171 µM and the “Inhibition of mTET2^CD activity in presence of excess α-KG” value is recorded as “overcome dose-dependently by excess α-KG”. In addition, the “Binding to TET2^CD mutants R1896M or S1898F (STD NMR)” value in [7] is given as “abolish the binding”. Further, the “Effect on global 5hmC” value in [2] is recorded as “decreased global 5hmC”. Moreover, the “Binding to recombinant human TET2^CD (STD NMR)” value in data set [8] is listed as “bound directly”. Moreover, the “ITA-TET2^CD binding in presence of α-KG (STD NMR)” value in data set [8] (competition with α-KG) is reported as “blocked by α-KG”. Further, the “Anti-inflammatory and protective effects” value with LPS-induced sepsis is on record as “not observed”. The “Time to intracellular accumulation of ITA” value in [4] was less than 30 s. For the same molecule, in the data set with RAW264.7 cells [5] (unmodified ITA 3 mM, Tet2-WT vs Tet2-KO), the “Suppression of LPS-induced chemokine and cytokine genes upon Tet2 deletion” value is reported as “completely abolished by Tet2 deletion”. Moreover, in the data set with peritoneal leukocytes, the “5mC in peritoneal leukocytes” value is given as “unaffected”. Moreover, the “Reduction of 5hmC in peritoneal leukocytes” value in the data set with peritoneal leukocytes (2 hours post LPS) is given as no more than 36%. Also, in data set [6], the “Reduction of global 5hmC” value was no more than 95% and the “Effect on global 5hmC” value is “little effect”.

`NC(=O)CC[C@H](N)C(=O)O` [glutamine]: the “Binding to recombinant human TET2^CD (STD NMR)” value in data set [8] was “not”.

With `COC(=O)CCC(=O)C(=O)OC` [dimethyl-α-KG], in [3] (increasing amount, together with OI), the “Effect on OI-induced 5hmC reduction” value is reported as “reversed”. Further, the “Nfkbiz mRNA” value in the data set with RAW264.7 cells [5] (LPS-stimulated Tet2-WT but not Tet2-KO cells) was “further increase”. Moreover, the “Effect on 5hmC in LPS-treated cells” value with RAW264.7 cells [9] is given as “restored 5hmC”.

For the molecule `O=C(O)CC[C@H](O)C(=O)O` [L-2-HG], the “Inhibition of mTET2^CD activity in presence of excess α-KG” value on mTET2^CD is given as “overcome dose-dependently by excess α-KG”.

For the molecule α-ketoglutarate [α-KG], the “Binding to TET2^CD R1896M mutant (STD NMR)” value in data set [7] (R1896M mutation, not S1898F) is reported as “weakens the binding”.

Consider `CCCCCCCCOC(=O)[C@@H](O)CCC(=O)O` [Octyl-L-2HG], for which, in data set [3], the “Effect on 5hmC” value was “dose-dependently reduced 5hmC”.
